Measurements from different studies.
Compare with care: the assays were run in different laboratories.
Target: MAP/microtubule affinity-regulating kinase 3 (MARK3, Homo sapiens, UniProt P27448)

With C[C@@H]1CN(c2cc(-c3n[nH]c4ccc(OC5(C)CC5)cc34)ncn2)C[C@H](C)O1 the remaining binding was 73% (cell-free assay; competition with immobilised ligand; 0.1 µM).
Cc1nn(CC(F)(F)F)cc1Nc1ncc(C2CC2)c(NCCc2c[nH]cn2)n1 gave a remaining activity of 96% (enzyme activity; inhibitor; radiometric; 1 µM).
O=C1Nc2ccc(Cl)cc2C1=Cc1cc(Cl)c(O)c(Cl)c1 gave a remaining signal of 81.1% (cell-free assay; 0.5 µM).
CNc1cc(Oc2cc(C(=O)Nc3cc(N4CCN(C)CC4)cc(C(F)(F)F)c3)ccc2C)ncn1 has an inhibition of -18.5% (target engagement in cells; inhibitor; chemoproteomics; Huh-7; 1 µM).
For O=C(NCCCNc1ccnc(Nc2cccc(NC(=O)N3CCCC3)c2)n1)C1CCC1, the remaining activity was 92% (enzyme activity; inhibitor; radiometric; 1 µM).
With Cc1c(NC(=O)c2cc(C(N)=O)nc3cc(F)ccc23)c(C(F)(F)F)nn1Cc1ccc(C#N)cc1 the remaining binding was 100% (cell-free assay; competition with immobilised ligand; 1 µM).
With Nc1nc(Nc2ccccc2)sc1C(=O)c1c(F)cccc1F the remaining activity was 25% (enzyme activity; inhibitor; 10 µM).
CN(C)CC#Cc1ccc(OCCCc2sc(N3CCc4cccc(C(=O)Nc5nc6ccccc6s5)c4C3)nc2C(=O)O)c(F)c1 has a remaining binding of 38% (cell-free assay; competition with immobilised ligand; 1 µM).
The remaining activity of Cc1nn(CC(F)(F)F)cc1Nc1ncc(Br)c(NCCc2cnc[nH]2)n1 is reported as 68% (enzyme activity; inhibitor; radiometric; 1 µM).
For COc1cccc2c(NCc3ccccc3)nc(-n3c(N)nc4ccccc43)nc12, the inhibition was -1% (target engagement in cells; inhibitor; chemoproteomics; 20 mM).
O=C(NCCCNc1nc(Nc2cccc(CN3CCOCC3)c2)ncc1C1CC1)C1CCC1 gave a remaining activity of -1% (enzyme activity; inhibitor; radiometric; 1 µM).
The activity vs control of FC(F)(F)Oc1cccc(-c2cnc3ccc(-c4ccncc4)nn23)c1 is reported as 91% (enzyme activity; inhibitor; radiometric; 1 µM).
With O=C(NCCCNc1nc(Nc2cccc(NC(=O)N3CCCC3)c2)ncc1Br)C1CCC1 the remaining activity was -3% (enzyme activity; inhibitor; radiometric; 1 µM).
With C[C@H](c1ccnc(Nc2nc3ccc(-c4cc(N(C)C)ncn4)cc3[nH]2)c1)N1CCN(C(=O)CC(F)(F)F)CC1 the remaining binding was 100% (cell-free assay; competition with immobilised ligand; 0.1 µM).
With CS(=O)(=O)CCNCc1ccc(-c2ccc3ncnc(Nc4ccc(OCc5cccc(F)c5)c(Cl)c4)c3c2)o1 the remaining signal was 95.9% (cell-free assay; 0.5 µM).
The remaining activity of Cc1nn(CC(F)(F)F)cc1Nc1nccc(NCCc2cnc[nH]2)n1 is reported as 126% (enzyme activity; inhibitor; radiometric; 1 µM).
CN(c1ncccc1CNc1nc(Nc2ccc3c(c2)CC(=O)N3)ncc1C(F)(F)F)S(C)(=O)=O gave an inhibition of 83.5% (enzyme activity; inhibitor; 1 µM).
CCS(=O)(=O)c1cc2cc(C[C@](O)(CC(C)(C)c3ccc(F)cc3C(N)=O)C(F)(F)F)[nH]c2cn1 has a remaining binding of 100% (cell-free assay; competition with immobilised ligand; 1 µM).
COc1cc2ncnc(Nc3ccc(Oc4ccccc4)c(C)c3C)c2cc1OC gave an inhibition of -4% (enzyme activity; inhibitor; 1 µM).
The remaining binding of Cc1cc(C)c(-n2ccn3nc(-c4cccnc4)cc23)cc1NC(=O)c1cc(C#N)cc(S(F)(F)(F)(F)F)c1 is reported as 85.1% (cell-free assay; competition with immobilised ligand; 0.1 µM).
With CS(=O)(=O)Nc1cccc(-c2csc(NC(=O)CSc3nc4nccnc4c(=O)n3CCc3ccccc3)n2)c1 the inhibition was 1% (enzyme activity; inhibitor; 10 µM).
